Measured values reported in article PMC12709667 (Journal of Clinical Pharmacology, 2025).

Legend:
BCRP = target: T1, BCRP (Homo sapiens, UniProt Q9UNQ0); assay: ABC transporter inhibition, inside-out vesicles; format: in vitro ADME
T1 sequence (Q9UNQ0 1-655): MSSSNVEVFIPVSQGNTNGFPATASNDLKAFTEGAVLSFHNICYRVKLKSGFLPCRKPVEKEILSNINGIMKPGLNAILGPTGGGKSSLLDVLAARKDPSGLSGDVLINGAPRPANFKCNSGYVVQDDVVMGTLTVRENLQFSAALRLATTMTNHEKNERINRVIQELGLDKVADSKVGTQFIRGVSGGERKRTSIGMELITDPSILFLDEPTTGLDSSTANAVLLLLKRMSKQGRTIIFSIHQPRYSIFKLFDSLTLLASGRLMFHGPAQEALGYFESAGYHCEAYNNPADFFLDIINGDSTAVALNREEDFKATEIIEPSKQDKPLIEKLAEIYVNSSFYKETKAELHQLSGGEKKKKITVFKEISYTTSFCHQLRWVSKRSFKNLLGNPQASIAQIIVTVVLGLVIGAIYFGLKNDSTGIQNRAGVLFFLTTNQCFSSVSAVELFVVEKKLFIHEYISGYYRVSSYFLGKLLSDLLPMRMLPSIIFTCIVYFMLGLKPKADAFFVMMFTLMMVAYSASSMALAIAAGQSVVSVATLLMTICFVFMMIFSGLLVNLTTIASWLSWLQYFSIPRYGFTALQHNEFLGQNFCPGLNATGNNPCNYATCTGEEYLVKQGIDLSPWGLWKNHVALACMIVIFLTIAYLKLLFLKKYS
Outline: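 Inhibition of human BCRP transport was measured in inside-out membrane vesicles prepared from cells overexpressing the human ABC transporter.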

[1] = First-in-human study, single ascending dose; format: in vivo
[2] = Clinical safety in phase 1 studies; format: in vivo, human
Outline: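 Healthy adult subjects in phase 1 studies received oral single doses, or once-daily doses for up to 14 days, with placebo controls in some parts. They were housed in the clinical pharmacology unit from at least the day before dosing until ≥24 h after the last dose. Treatment-emergent adverse events were recorded and graded for intensity.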

[3] = First-in-human study, multiple ascending dose; format: in vivo; details: for half-life: human, plasma, oral
OATP1B1 = target: T2, OATP1B1 (Homo sapiens, UniProt Q9Y6L6); assay: Transporter substrate assessment; format: in vitro ADME
T2 sequence (Q9Y6L6 1-691): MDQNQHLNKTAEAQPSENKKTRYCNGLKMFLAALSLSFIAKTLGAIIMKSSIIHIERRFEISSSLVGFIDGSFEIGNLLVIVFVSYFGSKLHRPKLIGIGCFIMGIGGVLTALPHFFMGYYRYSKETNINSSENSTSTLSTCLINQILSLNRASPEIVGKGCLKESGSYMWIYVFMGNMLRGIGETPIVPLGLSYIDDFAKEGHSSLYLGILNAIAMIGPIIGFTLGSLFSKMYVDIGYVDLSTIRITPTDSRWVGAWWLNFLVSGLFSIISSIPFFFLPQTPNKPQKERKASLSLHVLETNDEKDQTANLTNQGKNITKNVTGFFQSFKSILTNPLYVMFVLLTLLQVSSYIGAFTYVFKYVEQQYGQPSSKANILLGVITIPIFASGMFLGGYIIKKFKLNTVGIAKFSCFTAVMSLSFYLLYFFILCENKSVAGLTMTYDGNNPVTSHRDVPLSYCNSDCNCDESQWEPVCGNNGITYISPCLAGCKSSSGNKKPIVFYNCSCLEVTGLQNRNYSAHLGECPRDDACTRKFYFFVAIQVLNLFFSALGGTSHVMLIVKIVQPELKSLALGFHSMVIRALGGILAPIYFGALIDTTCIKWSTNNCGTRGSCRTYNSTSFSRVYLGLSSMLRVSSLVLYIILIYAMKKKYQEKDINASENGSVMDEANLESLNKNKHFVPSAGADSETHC

[4] = First-in-human study Part 3, 100-mg SDD tablet food effect; format: in vivo; details: plasma, oral, 200 mg; for AUC: AUC0‐last; for AUC / Cmax: single 200 mg dose of 100‐mg SDD tablets; for half-life: t1/2, single 200 mg dose of 100‐mg SDD tablets
fatty liver disease = details: cited from earlier work
UGT1A3 = target: T3, UGT1A3 (Homo sapiens, UniProt P35503); assay: Phase 2 enzyme inhibition; format: in vitro ADME
T3 sequence (P35503 29-534): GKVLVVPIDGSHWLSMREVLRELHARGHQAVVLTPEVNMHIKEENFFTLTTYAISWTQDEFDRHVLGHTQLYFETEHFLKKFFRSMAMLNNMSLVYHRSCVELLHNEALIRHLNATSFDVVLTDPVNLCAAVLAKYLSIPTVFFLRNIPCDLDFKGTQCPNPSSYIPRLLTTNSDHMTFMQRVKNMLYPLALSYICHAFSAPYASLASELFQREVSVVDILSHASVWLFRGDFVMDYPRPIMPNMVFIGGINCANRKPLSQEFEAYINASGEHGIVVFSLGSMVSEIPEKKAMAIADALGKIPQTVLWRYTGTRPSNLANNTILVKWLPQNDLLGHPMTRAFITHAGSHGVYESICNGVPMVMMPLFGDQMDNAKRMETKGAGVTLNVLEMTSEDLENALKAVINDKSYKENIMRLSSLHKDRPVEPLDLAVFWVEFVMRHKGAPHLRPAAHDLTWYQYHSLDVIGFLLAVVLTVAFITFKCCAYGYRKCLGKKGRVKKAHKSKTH

CYP3A4 = format: in vitro ADME, human; details: up to 10 µM
CYP2C9 = CYP2C9 (Homo sapiens, UniProt P11712); assay: DDI perpetrator study: tolbutamide probe; format: in vivo; details: miricorilant 400 mg once daily as perpetrator
[5] = repeated once‐daily dosing for up to 14 days
[6] = single‐dose studies, healthy subjects

Sequence of CYP2C9 (P11712 whole entry): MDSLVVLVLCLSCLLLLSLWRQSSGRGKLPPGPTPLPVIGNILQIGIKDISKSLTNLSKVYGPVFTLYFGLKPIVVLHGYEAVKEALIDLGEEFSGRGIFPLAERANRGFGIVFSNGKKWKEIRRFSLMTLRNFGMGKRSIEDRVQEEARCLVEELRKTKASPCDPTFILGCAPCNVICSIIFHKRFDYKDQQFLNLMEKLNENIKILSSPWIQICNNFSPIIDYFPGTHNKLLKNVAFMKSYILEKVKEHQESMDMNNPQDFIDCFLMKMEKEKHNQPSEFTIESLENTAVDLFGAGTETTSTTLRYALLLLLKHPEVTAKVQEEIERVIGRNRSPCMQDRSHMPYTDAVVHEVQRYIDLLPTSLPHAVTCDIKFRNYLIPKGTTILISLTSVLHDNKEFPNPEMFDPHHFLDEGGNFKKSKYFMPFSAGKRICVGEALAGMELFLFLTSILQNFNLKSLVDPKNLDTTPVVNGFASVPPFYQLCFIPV

O=c1[nH]c(=O)c(Cc2cccc(C(F)(F)F)c2)c([C@H]2CC[C@H](c3ccccc3)CC2)[nH]1 [miricorilant]
IC50 (BCRP): 480 nM
increase in AUC0‐last, fed versus fasted ([1]; 900 mg SDD suspension): approximately 3.34 fold
increase in Cmax, fed versus fasted ([1]; 900 mg SDD suspension): approximately 2.45 fold
increase in AUC on administration with food ([1]; Discussion, dose and formulation not stated): 2.3 fold
half-life ([1]; human, plasma, oral, half‐life, single doses, healthy subjects): ~20 h
overall safety and tolerability ([2]; phase 1 studies): safe and well‐tolerated
intensity of TEAEs [2, 5]: mild or moderate
most commonly reported TEAE [2, 5]: headache
deaths or serious adverse events ([2]; repeated‐dose studies): no deaths or treatment‐emergent serious adverse events
discontinuation due to TEAEs [2, 6]: No subjects
intensity of TEAEs [2, 6]: mild or moderate
most commonly reported TEAE [2, 6]: headache
average increase in Cmax and AUC0‐last per doubling of the dose ([3]; 150, 450, 900 mg once daily, day 1): 1.92 fold
half-life [3]: ~20 h
half-life ([3]; 150 mg): 21.6 h
half-life ([3]; 450 mg): 21.2 h
half-life ([3]; 900 mg): 19.4 h
accumulation ratio for Cmax ([3]; repeated daily dosing (Discussion/Conclusions)): ≈ 1.5 fold
Substrate of OATP1B1 (OATP1B1): not a substrate
AUC ([4]; Fasted, geometric mean (%CV)): 1620 ng·h/mL
AUC ([4]; Fed, geometric mean (%CV)): 3560 ng·h/mL
Cmax ([4]; Fasted, geometric mean (%CV)): 105 ng/mL
Cmax ([4]; Fed, N = 6, geometric mean (%CV)): 184 ng/mL
half-life ([4]; Fasted, geometric mean (%CV)): 21.1 h
half-life ([4]; Fed, geometric mean (%CV)): 19.6 h
efficacy in mouse models of fatty liver disease (fatty liver disease): shown efficacy
inhibition of UGT1A3 (UGT1A3): did not inhibit
highest observed CYP3A4 induction (CYP3A4; one of three donors, concentration-dependent): 6.5 fold
CYP3A4 induction (CYP3A4; two of three donors): no indication of CYP3A4 induction
clinical inhibition of CYP2C9 (CYP2C9): does not inhibit
